Reference: ChEMBL document CHEMBL1687761

How the values were obtained:
Escherichia coli [1] = test: Activity of Escherichia coli XL1-Blue VIM-2 A64W mutant beta-lactamase by spectrophotometer
In short: (§1)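 Mutant enzyme expressed in E. coli BL21(DE3) in autoinducing ZYP-5052 medium. Purified by anion exchange at pH 7.2, then high-resolution anion exchange at pH 9.2, plus gel filtration in 50 mM HEPES-50 μM ZnSO4 pH 7.5 where needed. Identity confirmed by tryptic peptide mass fingerprint. Steady-state kinetics on β-lactam substrates were run under the conditions used for wild-type VIM-2.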

Escherichia coli [2] = test: Activity of Escherichia coli XL1-Blue wild-type IMP-1 beta-lactamase by spectrophotometer
Escherichia coli [3] = test: Ratio of Kcat to Km for Escherichia coli XL1-Blue IMP-1 W64A mutant beta-lactamase by spectrophotometer
Escherichia coli [4] = test: Ratio of Kcat to Km for Escherichia coli XL1-Blue wild-type IMP-1 beta-lactamase by spectrophotometer
Escherichia coli [5] = test: Activity of Escherichia coli XL1-Blue IMP-1 W64A mutant beta-lactamase by spectrophotometer
Escherichia coli [6] = test: Ratio of Kcat to Km for Escherichia coli XL1-Blue VIM-2 A64W mutant beta-lactamase by spectrophotometer; in short: as §1
[7] = tested on: CO/N=C(\C(=O)N[C@@H]1C(=O)N2C(C(=O)[O-])=C(C[N+]3(C)CCCC3)CS[C@H]12)c1csc(N)n1; test: (§2) Activity of Escherichia coli BL21(DE3) VIM-2 W87A mutant beta-lactamase by spectrophotometer
[8] = tested on: C[C@@H](O)[C@H]1C(=O)N2C(C(=O)O)=C(SCCNC=N)C[C@H]12; test: as §2
[9] = tested on: CO/N=C(\C(=O)N[C@@H]1C(=O)N2C(C(=O)[O-])=C(C[N+]3(C)CCCC3)CS[C@H]12)c1csc(N)n1; test: (§3) Ratio of Kcat to Km for Escherichia coli BL21(DE3) VIM-2 W87A mutant beta-lactamase by spectrophotometer
[10] = tested on: C[C@@H](O)[C@H]1C(=O)N2C(C(=O)O)=C(SCCNC=N)C[C@H]12; test: as §3

Row | Molecule | Km (Escherichia coli [1]) [µM] | kcat (Escherichia coli [1]) [s⁻¹] | Km (Escherichia coli [2]) [µM] | kcat (Escherichia coli [2]) [s⁻¹] | kcat/Km (Escherichia coli [3]) [M⁻¹ s⁻¹] | kcat/Km (Escherichia coli [4]) [M⁻¹ s⁻¹] | Km (Escherichia coli [5]) [µM] | kcat (Escherichia coli [5]) [s⁻¹] | kcat/Km (Escherichia coli [6]) [M⁻¹ s⁻¹] | Km [7] [µM] | kcat [7] [s⁻¹] | Km [8] [µM] | kcat [8] [s⁻¹] | kcat/Km [9] [M⁻¹ s⁻¹] | kcat/Km [10] [M⁻¹ s⁻¹]
1 | CC(=O)OCC1=C(C(=O)O)N2C(=O)[C@@H](NC(=O)Cc3cccs3)[C@H]2SC1 | 6 | 135 | 5 | 32 | 310000 | 6.4e+06 | > 500 | > 250 | 2.2e+07 | – | – | – | – | – | –
2 | CC(C)(O/N=C(\C(=O)N[C@@H]1C(=O)N2C(C(=O)[O-])=C(C[n+]3ccccc3)CS[C@H]12)c1csc(N)n1)C(=O)O | 40 | 0.7 | 44 | 8 | – | 180000 | – | – | 18000 | – | – | – | – | – | –
3 | Metallo-beta-lactamase (Escherichia coli) (from UniProt Q5U7L7) W87A | – | – | – | – | – | – | – | – | – | > 350 | > 4.5 | 22 | 119 | 12000 | 5.4e+06
4 | CO[C@@]1(NC(=O)Cc2cccs2)C(=O)N2C(C(=O)O)=C(COC(N)=O)CS[C@@H]21 | – | – | 3 | 9 | 900000 | 3e+06 | 45 | 40 | – | – | – | – | – | – | –
5 | CO/N=C(\C(=O)N[C@@H]1C(=O)N2C(C(=O)O)=C(COC(C)=O)CS[C@H]12)c1csc(N)n1 | 7 | 26 | 2.8 | 13.4 | 1.5e+06 | 4.8e+06 | 61 | 98 | 3.7e+06 | – | – | – | – | – | –
